Measurements gathered from unrelated publications.
Compare with care: the assays were run in different laboratories.
Cell line: UACC-257
Observed: cell growth or viability

Compound | method | tested at | quantity | result
O=C1NCCc2[nH]c(-c3ccncc3)cc21 | – | – | IC50 | > 10000 nM
COc1cc(-c2ccc(-c3ccc(C(=N)N)nc3)s2)cc(OC)c1OC | SRB | – | GI50 | 2150 nM
O=C1Nc2ccccc2C1=NNc1nnc2n1N=C(c1ccccc1)CS2 | SRB | 10 µM | inhibition | 11%
COc1ccc(-c2ccc(-c3ccc(C(=N)N)nc3)s2)cc1Cl | SRB | – | GI50 | 1880 nM
COc1ccc(C2=Nn3c(NN=C4C(=O)Nc5ccc(Cl)cc54)nnc3SC2)cc1 | SRB | 10 µM | inhibition | 27%
COc1ccc(C(=O)/C=C/c2cc3c(cc2Br)OCO3)cc1S(N)(=O)=O | SRB | 10 µM | inhibition | 36%
NC(=O)c1cc(Cl)ccc1NC(=O)COc1ccccc1 | – | – | GI50 | > 100000 nM
O=C1NC(=NCc2cccs2)S/C1=C\c1ccc2ncccc2c1 | – | – | IC50 | > 10000 nM
COc1ccc(C(=O)/C=C/c2cccc(Cl)c2Cl)cc1S(N)(=O)=O | SRB | 10 µM | inhibition | 65%
